# Source: PubChem BioAssay (Sanford-Burnham Center for Chemical Genomics)
# Hits are enriched below; roughly 1.2% of the tested compounds scored in any of these assays.
# PfG6PD inh: PfG6PD (Plasmodium falciparum) enzyme inhibition; PfGluPho enzyme, NADPH resazurin-diaphorase fluorescence; inhibition, % at 20 µM; 350,000 tested, 0.78% active;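 active = inhibition reaching at least a set limit at 20 µM in the primary screen, cut at about 59% in these data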;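 note: 0% = DMSO wells with substrate and 100% = DMSO wells lacking glucose-6-phosphate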
# G6PDH counter: L. mesenteroides G6PDH inhibition counter-screen | inhibition, % at 5 µM | AID 1020 | Purified L. mesenteroides G6PDH, diaphorase/resazurin coupled fluorescence, 45 min | 200,000 tested, 0.12% active; in the data active = inhibition above about 50%
# HKDC1 inhibitor: HKDC1 (human) hexokinase inhibition | recombinant HKDC1, G6PDH/diaphorase resazurin coupled fluorescence | inhibition, % at 20 µM | AID 493160 | 340,000 tested, 0.16% active | Q2TB90;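 active = inhibition above about 35% when tested at 20 µM, limit read from the data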;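 note: plate controls were DMSO wells with enzyme for no effect and DMSO wells lacking enzyme for full effect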
# Target sequence (Q2TB90 whole entry, looked up): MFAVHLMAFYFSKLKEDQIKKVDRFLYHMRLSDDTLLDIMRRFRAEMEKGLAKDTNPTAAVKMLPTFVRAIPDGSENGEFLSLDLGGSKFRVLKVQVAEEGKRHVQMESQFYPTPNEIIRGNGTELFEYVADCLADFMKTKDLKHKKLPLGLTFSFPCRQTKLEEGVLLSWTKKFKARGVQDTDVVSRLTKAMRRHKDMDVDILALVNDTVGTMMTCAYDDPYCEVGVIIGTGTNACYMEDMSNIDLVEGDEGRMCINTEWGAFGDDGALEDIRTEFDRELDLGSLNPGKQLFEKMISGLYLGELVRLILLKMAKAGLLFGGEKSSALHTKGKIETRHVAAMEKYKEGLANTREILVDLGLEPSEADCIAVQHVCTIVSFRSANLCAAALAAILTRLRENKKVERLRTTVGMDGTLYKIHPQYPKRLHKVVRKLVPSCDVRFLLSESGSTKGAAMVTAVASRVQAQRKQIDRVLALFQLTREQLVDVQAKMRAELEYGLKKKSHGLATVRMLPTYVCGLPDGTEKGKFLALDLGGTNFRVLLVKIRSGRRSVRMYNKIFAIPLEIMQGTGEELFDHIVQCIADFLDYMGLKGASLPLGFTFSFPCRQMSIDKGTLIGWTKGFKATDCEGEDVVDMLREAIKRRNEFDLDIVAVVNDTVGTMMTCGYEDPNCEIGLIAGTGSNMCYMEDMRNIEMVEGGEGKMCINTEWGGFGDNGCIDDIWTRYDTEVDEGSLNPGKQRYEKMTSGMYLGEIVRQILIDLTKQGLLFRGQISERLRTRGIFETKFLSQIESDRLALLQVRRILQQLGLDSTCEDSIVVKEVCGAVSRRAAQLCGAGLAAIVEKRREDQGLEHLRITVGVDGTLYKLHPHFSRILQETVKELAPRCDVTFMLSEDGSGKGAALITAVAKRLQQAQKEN
#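 Material: recombinant HKDC1 hexokinase; Amount: HKDC1 at 5 µg/mL; Medium: Tris pH 8.0 buffer with MgCl2, Tween-20, BSA, BME; Schedule: 90 min reaction incubation at room temperature, dark; Technique: coupled resazurin fluorescence, excitation 525 nm, emission 613 nm.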
# Diaph inh CS: inhibits diaphorase or chemically oxidizes, flagging diaphorase assay artifacts; inhibition, % at 20 µM; 190,000 tested, 0.69% active; AID 1217; diaphorase resazurin-to-resorufin fluorescence, NADH, 16 min; bacterial (C. kluyveri) enzyme, not human;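 active = primary screen inhibition at 20 µM above a set limit, cut at about 50% in these data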;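 note: plate controls were DMSO with full reaction for no effect and wells lacking NADH for full effect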
#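 controls = No-NADH positive control and DMSO neutral control | system = Clostridium kluyveri diaphorase enzyme | timing = reaction incubation of 16 min at room temperature | signal = resorufin fluorescence 544/590 nm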
# Diaph act CS: activates diaphorase or chemically reduces, flagging diaphorase assay artifacts; Diaphorase/resazurin coupled assay, resorufin fluorescence, 16 min; stronger effect = higher value; 1 = vehicle wells, 0 = NADH-free wells; activation factor at 20 µM; 190,000 tested, 0.005% active;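 active = diaphorase activity raised at least twofold by the compound at 20 µM; inactive = activation factor below 2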
#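 Material: Purified diaphorase enzyme from Clostridium kluyveri | Buffer or medium: 50 mM HEPES pH 7.4 with 4.542 mM MgCl2, 0.005% Tween 20 | Times: 16 min enzyme reaction, ambient temperature | Signal: Red resorufin fluorescence at 544/590 nm excitation/emission | Measure: Increased resorufin signal from activators or reducing compounds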
# An asterisk follows results filed as active; . = not tested or not shown.
SMILES,PfG6PD inh,G6PDH counter,HKDC1 inhibitor,Diaph inh CS,Diaph act CS
COc1ccccc1C1Nc2cccc3cccc(c23)N1,38,14,12,57*,0.4
O=C(N/N=C\c1ccc(-c2ccccc2[N+](=O)[O-])o1)C1COc2cc3ccccc3cc2O1 (stereo unspecified),31,19,8,64*,0.4
CCn1c(=O)n(CC)c2cc(N3CCCC3)c(NC(=O)c3c(F)cccc3F)cc21,39,.,1,.,.
COCCNC(=S)Nc1ccc2nsnc2c1,20,35,13,53*,0.5
O=C(CC1C(=O)NCCN1Cc1ccccc1C(F)(F)F)NC1CCCCCC1 (stereo unspecified),-1,.,-4,.,.
Cc1ccc([N+](=O)[O-])cc1N/C=C1\CCc2ccccc2C1=O,30,32,25,58*,0.4
COc1ccccc1/C=N/NC(=O)CO,25,1,-8,8,0.9
N=C1S/C(=C\c2ccc(-c3ccccc3C(=O)O)o2)C(=O)N1c1ccc2c(c1)OCO2,1,2,18,67*,0.3
O=[N+]([O-])c1c(NCCCO)cc(SCc2ccco2)c2nonc12,28,15,2,66*,0.3
N#Cc1cccnc1N1CCN(C(=O)COCC(=O)O)CC1,-9,.,-4,.,.
COc1cc(C(Nc2ccccn2)c2ccc3ccc(C)nc3c2O)cc(OC)c1O (stereo unspecified),59,61*,8,63*,0.4
CC(=O)N1CCN(C(=S)c2cccc([N+](=O)[O-])c2)CC1,5,11,-5,7,0.9
CCOc1ccccc1NC(=O)c1sc2ncn(CC(=O)N3CCOCC3)c(=O)c2c1C,-2,.,-2,.,.
CS(=O)(=O)N1CCN(c2ccc([N+](=O)[O-])c(SCc3ccco3)c2)CC1,14,13,0,57*,0.4
Cc1nc2cc(-c3ccsc3-n3c(C)ccc3C)[nH]n2c(=O)c1Cl,17,7,15,64*,0.4
N#C/C(=N/Nc1ccc(OC(F)(F)F)cc1)C(N)=S,-11,.,4,.,.
CC(N=C1NS(=O)(=O)c2ccccc21)C(=O)NCc1ccncc1 (stereo unspecified),5,.,-6,.,.
COc1ccc(CN(CC2CCC(C(=O)O)CC2)C(=S)Nc2cc(C)ccc2C)cc1 (stereo unspecified),0,13,-8,9,0.9
Cc1no[n+]([O-])c1COc1cccc(/C=C2\N=C(c3ccccc3)OC2=O)c1,-4,-10,9,16,0.8
COc1cccc(OCCNC(=O)c2cc(OC)c(OC)c(OC)c2)c1,-3,.,0,.,.
CC(=O)CSc1ccc(-c2nc3ccccc3[nH]2)cn1,9,.,1,.,.
COc1cccc(CN2CCNC(=O)C2CC(=O)N(C)CC2CCOCC2)c1 (stereo unspecified),7,.,1,.,.
CCN1C(=NCCN2CCOCC2)N[C@@H](c2ccccc2)C(C(=O)OC)=C1C,0,.,-6,.,.
O=C(CSc1nnc(CNC(=O)c2c(F)cccc2F)o1)c1ccccc1,-13,.,-15,.,.
CN(c1ccc(OCC(=O)OCC(=O)Nc2ccc(OC(F)F)cc2)cc1)S(=O)(=O)c1cccs1,4,.,2,.,.
SMILES,PfG6PD inh,G6PDH counter,HKDC1 inhibitor,Diaph inh CS,Diaph act CS
O=C(CCS(=O)(=O)Cc1ccccc1F)NCCc1ccc(Cl)cc1,-5,.,-3,.,.
S=C(Nc1ccc2nsnc2c1)NC1CCCCC1,37,56*,15,41,0.6
Cc1ccc(S(=O)(=O)N(C)C)cc1NC(=S)Nc1cccc2ccccc12,61*,.,16,.,.
CCc1nc2oc3ccccc3c(=O)c2cc1C(=O)OC,-3,.,1,.,.
CNc1ccc(Br)cc(C(=O)/C=C/c2ccc(Cl)cc2Cl)c1=O,25,34,19,85*,0.2
C#CCOCCOCCOCCNc1nc(N2CCN(C(=O)C(Cc3ccc(O)cc3)n3cc(C(N)C(C)CC)nn3)CC2)nc(N2CCN(C(=O)C(Cc3ccc(O)cc3)n3cc(C(N)C(C)CC)nn3)CC2)n1 (stereo unspecified),-14,13,-2,-6,1.1
CC(CN1CCOCC1)OC(=O)c1ccc(Br)cc1 (stereo unspecified),14,57*,2,34,0.7
CCCCN(Cc1ccco1)C(=O)c1cc2c(=O)[nH]c3ccc(C)cc3c2s1,21,2,2,57*,0.4
CC1(C)CC(=O)c2cnc(NC(=O)CSC(=S)N3CCCCC3)nc2C1,7,.,-7,.,.
Nc1ccc(Br)c2cccnc12,63*,35,30,27,0.7
Cc1ccc(/C=C/C(=O)NCc2cccs2)cc1,32,9,0,-7,1.1
Cc1ccc(C2CC(=O)N3CN(c4ccc(Br)cc4)CSC3=C2C#N)o1 (stereo unspecified),54,16,0,58*,0.4
Oc1ccc(N=Cc2ccc(O)c(O)c2)cc1,67*,58*,25,61*,0.4
O=C1C(Cc2ccccc2)SC(=Nc2ccccc2)N1c1ccccc1 (stereo unspecified),7,3,8,16,0.8
CCCC(=O)NC(c1ccco1)c1cc([N+](=O)[O-])c2cccnc2c1O (stereo unspecified),12,56*,4,38,0.6
S=c1[nH]ncn1/N=C/c1ccccc1,28,1,4,60*,0.4
CCOC(=O)N1CCN(C(=O)C2CCN(C(=O)c3ccccc3C)CC2)CC1,117*,.,0,.,.
Cc1ccc([N+](=O)[O-])cc1NC(=O)CCc1ccccc1,4,6,6,-2,1
O=C1c2ccccc2C(=O)N1/N=C/c1ccc(O)c(O)c1O,98*,.,1,.,.
O=c1oc2c(O)c(O)cc3c(=O)oc4c(O)c(O)cc1c4c23,30,28,54*,86*,0.1
Cc1nn(C)cc1S(=O)(=O)N1CCN(c2cccc(Cl)c2)CC1,-5,.,-4,.,.
O=C(O)c1ccc2c(c1)C(=O)N(c1nccs1)C2=O,2,.,-1,.,.
Cc1cccc(/C=N/NC(=O)c2c(-c3ccccc3)noc2C)c1O,17,.,-25,.,.
C=COC(=O)CSc1nc(-c2cccs2)ccc1C#N,-11,10,-6,35,0.7
C#CCOCCOCCOCCNc1nc(N2CCOCC2)nc(N2CCN(C(=O)[C@H](Cc3cc4ccccc4[nH]3)n3cc([C@@H](N)C(C)CC)nn3)CC2)n1 (stereo partly specified),19,13,-3,3,1
Oc1ccc(C=Nc2ccc3ncccc3c2)c(O)c1,.,56*,.,68*,0.3
O=C(O)c1cccc(N=NN2CCOCC2)c1,-26,10,0,.,.
Cc1cccc(C)c1NC(=O)CSc1nnc(-c2cccnc2)o1,-10,-1,-5,16,0.8
